Source: ChEMBL document CHEMBL5107950, “Structure-based design of haloperidol analogues as inhibitors of acetyltransferase Eis from Mycobacterium tuberculosis to overcome kanamycin resistance” (RSC Med Chem, 2021)
Converted amounts (≈) assume the structure as drawn.

Legend:
Mycobacterium avium = experiment: Antibacterial activity against Mycobacterium avium ATCC 25921 assessed as inhibition of bacterial growth incubated upto 3 weeks hrs by resazurin dye based double-dilution method; type: functional; details: ATCC 25921, 504 h
Method in brief: (§1)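 Double-dilution broth MIC. Media: M. smegmatis, Mueller-Hinton; M. abscessus, 7H9 + 0.05% Tween80 + 0.4% glycerol; mc²6230, 7H9 + 0.05% tyloxapol, 0.5% glycerol, 10% OADC, 0.2% casamino acids, 24 µg/mL pantothenate; other mycobacteria, 7H9 + 0.05% Tween80, 0.4% glycerol, 10% ADC. Inoculum from agar set to 0.5 McFarland, then diluted 1:100.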

[1] = tested on: Mycobacteroides abscessus; experiment: Antibacterial activity against Mycobacterium abscessus ATCC 19977 assessed as inhibition of bacterial growth incubated upto 3 weeks hrs by resazurin dye based double-dilution method; type: functional; details: ATCC 19977, 504 h; method in brief: as §1
[2] = tested on: Mycobacterium intracellulare; experiment: Antibacterial activity against Mycobacterium intracellulare ATCC 13950 assessed as inhibition of bacterial growth incubated upto 3 weeks hrs by resazurin dye based double-dilution method; type: functional; details: ATCC 13950, 504 h; method in brief: as §1
[3] = tested on: Mycobacterium tuberculosis; experiment: Antibacterial activity against Mycobacterium tuberculosis H37Ra ATCC NRS22 assessed as inhibition of bacterial growth incubated upto 3 weeks hrs by resazurin dye based double-dilution method; type: functional; details: H37Ra ATCC NRS22, 504 h; method in brief: as §1
N-acetyltransferase Eis = biological target: T1, N-acetyltransferase Eis (Mycobacterium tuberculosis (strain ATCC 25618 / H37Rv), UniProt P9WFK7); experiment: Inhibition of Mycobacterium tuberculosis Eis assessed as Eis-mediated kanamycin acetylation preincubated for 10 mins followed by substrate addition and measured for 2 to 5 mins using acetyl-CoA as substrate in presence of kanamycin by UV-Vis spectroscopy analysis
T1 sequence (P9WFK7 whole entry): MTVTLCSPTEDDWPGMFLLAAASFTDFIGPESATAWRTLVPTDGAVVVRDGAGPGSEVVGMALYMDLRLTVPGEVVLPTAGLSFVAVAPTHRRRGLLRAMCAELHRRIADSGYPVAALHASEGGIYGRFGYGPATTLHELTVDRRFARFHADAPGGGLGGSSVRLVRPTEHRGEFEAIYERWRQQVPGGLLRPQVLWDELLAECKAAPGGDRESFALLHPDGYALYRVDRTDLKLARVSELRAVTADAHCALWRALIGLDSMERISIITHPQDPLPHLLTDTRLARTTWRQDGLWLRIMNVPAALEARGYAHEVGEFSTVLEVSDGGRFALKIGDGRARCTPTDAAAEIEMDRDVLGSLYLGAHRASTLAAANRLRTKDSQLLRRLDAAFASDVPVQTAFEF
Method in brief: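 Recombinant Eis (1 µM) mixed with KAN (400 µM) in 50 mM Tris-HCl pH 8.0 and preincubated 10 min with 5-fold serially diluted inhibitor (10% DMSO in buffer). Reaction started with AcCoA and DTNB (2 mM each, as added). Absorbance read every 30 s for 20 min. Initial rates (first 2-5 min) fitted to Hill plot for IC50. At least triplicate.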

[4] = tested on: Mycolicibacterium smegmatis; experiment: Antibacterial activity against Mycobacterium smegmatis mc2 155 assessed as inhibition of bacterial growth incubated upto 3 weeks hrs by resazurin dye based double-dilution method; type: functional; details: mc2 155, 504 h; method in brief: as §1
[5] = tested on: Mycobacterium tuberculosis; experiment: Potentiation of kanamycin-induced antibacterial activity against Mycobacterium tuberculosis H37Rv assessed as kanamycin MIC incubated for 1 day followed by kanamycin addition for 6 days and by Alamar blue assay; type: functional; details: 168 h, time 7 day
Method in brief: (§2)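 Mtb in 7H9 + 10% ADC, 0.05% Tween 80, 0.4% glycerol at 37 °C. Inoculum adjusted to OD600 0.2, diluted 1:25. Cells preincubated 24 h at 37 °C with compound (100 µL of 200 µM solution). KAN then added: H37Rv at 2.5 and 1.25 µg/mL; K204 at 10, 5, 2.5, 1.25 µg/mL. Incubated 6 days, AlamarBlue added, colour read at 24 and 48 h. MIC = lowest KAN with no colour change. At least twice in duplicate.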

[6] = tested on: Mycobacterium tuberculosis; experiment: Potentiation of kanamycin-induced antibacterial activity against Mycobacterium tuberculosis K204 assessed as kanamycin MIC incubated for 1 day followed by kanamycin addition for 6 days and by Alamar blue assay; type: functional; details: K204, 168 h, time 7 day; method in brief: as §2
[7] = tested on: Mycolicibacterium smegmatis; experiment: Synergistic antibacterial activity against Mycobacterium smegmatis mc2 155 assessed as fold reduction in MIC value at 8 ug/ml in presence of clarithromycin by checkerboard assay; type: functional; details: dose 8 µg/ml
[8] = tested on: Mycolicibacterium smegmatis; experiment: Synergistic antibacterial activity against Mycobacterium smegmatis mc2 155 assessed as fold reduction in MIC value at 8 ug/ml in presence of spectinomycin by checkerboard assay; type: functional; details: dose 8 µg/ml
[9] = Metabolic stability in mouse liver microsomes at 2 to 4 uM incubated for 30 mins by LC-MS/MS analysis; type: ADME, Microsome; details: dose 2-4 µM, read-out: Stability
[10] = Metabolic stability in human liver microsomes at 2 to 4 uM incubated for 30 mins by LC-MS/MS analysis; type: ADME, Microsome; details: dose 2-4 µM, read-out: Stability

Structure (SMILES)	MIC (Mycobacterium avium) [µM]	MIC [1] [µM]	MIC [2] [µM]	MIC [3] [µM]	IC50 (N-acetyltransferase Eis) [µM]	MIC [4] [µM]	MIC [5] [µg/mL]	MIC [6] [µg/mL]	fold change (FC) [7]	fold change (FC) [8]	remaining at 0.5 h [9] [%]	remaining at 0.5 h [10] [%]
CC1CC(C)CN(CCCOc2ccc(F)cc2)C1 (stereo not given)	> 62.5	> 62.5	> 62.5	62.5 (≈ 16.6 µg/mL)	42	62.5 (≈ 16.6 µg/mL)						
O=C(CCCN1CCC(O)(c2ccc(Cl)cc2)CC1)c1ccccc1	62.5 (≈ 22.4 µg/mL)	> 62.5	> 62.5	62.5 (≈ 22.4 µg/mL)	5.3	> 62.5	≤ 1.25	> 10				
Cc1ccc(C(=O)CCCN2CCC(O)(c3ccc(Cl)cc3)CC2)cc1	> 62.5	> 62.5	> 62.5	31.3 (≈ 11.6 µg/mL)	100	62.6 (≈ 23.3 µg/mL)						
CC1CC(C)CN(CCCC(=O)c2ccc(C(C)(C)C)cc2)C1 (stereo not given)	62.5 (≈ 19.7 µg/mL)	62.5 (≈ 19.7 µg/mL)	62.5 (≈ 19.7 µg/mL)	31.3 (≈ 9.88 µg/mL)	200	62.5 (≈ 19.7 µg/mL)						
COc1ccc(C(=O)CCCN2CCC(O)(c3ccc(F)cc3)CC2)cc1	> 62.5	> 62.5	> 62.5	> 62.5	42	> 62.5	≤ 1.25	> 10				
CC(C)c1ccc(C(=O)CCCN2CCC(O)(c3ccc(Cl)cc3)CC2)cc1	> 62.5	31.3 (≈ 12.5 µg/mL)	7.8 (≈ 3.12 µg/mL)	7.8 (≈ 3.12 µg/mL)	> 200	15.6 (≈ 6.24 µg/mL)						
O=C(CN1CCC(O)(c2ccc(Cl)cc2)CC1)c1ccc(F)cc1	> 62.5	> 62.5	> 62.5	> 62.5	100	> 62.5						
O=C(CCCN1CCC(O)(c2ccccc2)CC1)c1ccc(F)cc1	> 62.5	> 62.5	> 62.5	> 62.5	0.85	> 62.5						
N=C(N)NCCCC(=O)c1ccc(F)cc1	> 62.5	> 62.5	> 62.5	31.3 (≈ 6.99 µg/mL)	1.1	> 62.5						
CC(C)(C)c1ccc(C(=O)CCCN2CCC(O)(c3ccc(F)cc3)CC2)cc1	31.3 (≈ 12.4 µg/mL)	> 62.5	31.3 (≈ 12.4 µg/mL)	15.6 (≈ 6.2 µg/mL)	200	62.5 (≈ 24.8 µg/mL)			4	16	48	50
O=C(CCCN1CCCCC1)c1ccc(F)cc1 [PRIMAPERONE]	> 62.5	> 62.5	> 62.5	> 62.5	0.62	> 62.5						
CC(=O)CCCN1CCC(O)(c2ccc(Cl)cc2)CC1	> 62.5	> 62.5	> 62.5	> 62.5	40	> 62.5						
COc1ccc(C(=O)CCCN2CCC(O)(c3ccc(Br)cc3)CC2)cc1	62.5 (≈ 27 µg/mL)	> 62.5	> 62.5	31.3 (≈ 13.5 µg/mL)	5.6	> 62.5	≤ 1.25	> 10				
O=C(CCCN1CC=C(n2c(=O)[nH]c3ccccc32)CC1)c1ccc(F)cc1 [DROPERIDOL]	> 62.5	> 62.5	> 62.5	31.3 (≈ 11.9 µg/mL)	12.2	> 62.5						
Fc1ccc(OCCCN2CCC(c3ccccc3)CC2)cc1	> 62.5	62.5 (≈ 19.6 µg/mL)	62.5 (≈ 19.6 µg/mL)	31.3 (≈ 9.81 µg/mL)	14	> 62.5						
NNC(=O)c1ccncc1 [ISONIAZID]	62.5 (≈ 8.57 µg/mL)	> 62.5	3.9 (≈ 0.535 µg/mL)	≤ 1		3.9 (≈ 0.535 µg/mL)						
O=C(CCCN1CCC(O)(c2ccc(Br)cc2)CC1)c1ccccc1	> 62.5	> 62.5	> 62.5	62.5 (≈ 25.1 µg/mL)	2.2	> 62.5	≤ 1.25	10				
O=C(CCCN1CCC(c2ccc(Cl)cc2)CC1)c1ccc(F)cc1	> 62.5	> 62.5	31.3 (≈ 11.3 µg/mL)	62.5 (≈ 22.5 µg/mL)	1.1	> 62.5						
CC1CCCCN1CCCOc1ccc(F)cc1 (stereo not given)	15.6 (≈ 3.92 µg/mL)	> 62.5	7.8 (≈ 1.96 µg/mL)	7.8 (≈ 1.96 µg/mL)	> 200	15.6 (≈ 3.92 µg/mL)						
O=C(CCCN1CCC(O)(c2ccc(Br)cc2)CC1)c1ccc(Br)cc1	> 62.5	> 62.5	> 62.5	7.8 (≈ 3.75 µg/mL)	> 200	31.3 (≈ 15.1 µg/mL)	≤ 1.25	> 10				
CCc1ccc(C(=O)CCCN2CCC(O)(c3ccc(Cl)cc3)CC2)cc1	62.5 (≈ 24.1 µg/mL)	62.5 (≈ 24.1 µg/mL)	15.6 (≈ 6.02 µg/mL)	15.6 (≈ 6.02 µg/mL)	40	15.6 (≈ 6.02 µg/mL)						
O=C(CCCN1CCC(O)(c2ccc(F)cc2)CC1)c1ccccc1	> 62.5	> 62.5	> 62.5	> 62.5	3.1	> 62.5	≤ 1.25	10				
O=C(CCCN1CCC(O)(c2ccc(F)cc2)CC1)c1ccc(Br)cc1	62.5 (≈ 26.3 µg/mL)	> 62.5	62.5 (≈ 26.3 µg/mL)	31.3 (≈ 13.2 µg/mL)	6.6	> 62.5	≤ 1.25	10				
O=C(CCCN1CC=C(c2ccc(Cl)cc2)CC1)c1ccc(F)cc1	31.3 (≈ 11.2 µg/mL)	> 62.5	15.6 (≈ 5.58 µg/mL)	7.8 (≈ 2.79 µg/mL)	0.56	> 62.5					90	30
Cc1ccc(S(=O)(=O)N2CCC(O)(c3ccc(Cl)cc3)CC2)cc1	> 62.5	> 62.5	> 62.5	> 62.5	> 200	> 62.5						
O=C(CCCN1CCC(O)CC1)c1ccc(F)cc1	> 62.5	> 62.5	> 62.5	> 62.5	0.69	> 62.5						
